Screening data: PubChem, several laboratories
This is one part of a sample in which hits are shown more often than they occur.
UPR CHOP act: activators of apoptotic arm of unfolded protein response (CHOP) | CHO-CHOP luciferase reporter, UPR activation, luminescence; percent of tunicamycin response over DMSO baseline | activation, % at 10 µM | 0.34% of 330,000 active;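 active means at 10 µM dose, activation of 40% or more, normalized to positive control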;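 further: 100% = tunicamycin at 10 µg/mL and 0% = DMSO alone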
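Material: CHO-CHOP cells, stable luciferase reporter of PERK-eIF2a-CHOP signalling; quantity: 500 reporter cells seeded per well; buffer or medium: F12 medium containing 10% fetal bovine serum; compound: one dose, 10 µM in 0.5% DMSO; incubation: 6 h compound treatment, 37 °C; measured by: Steady-Glo luciferase luminescence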
NOD2-RIPK2 inh: NOD2-RIPK2 protein interaction inhibition | CHO BLA complementation NOD2-RIPK2, CCF4 ratio | 0.38% of 360,000 active | AID 624267 | inhibition, % at 4.98 µM; in the data active means inhibition above about 21%;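 further: 0% = vehicle only and 100% = reference blocker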
CHOP inh: inhibitors of CHOP induction in ER stress response; CHO-K1 CHOP-promoter luciferase, tunicamycin-induced, 15-18 h; inhibition, % at 10 µM; 3.8% of 220,000 active; AID 2732;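 active means compounds that reduced the stress-induced luciferase reporter signal by more than about 70% of percent inhibition, limit read from the data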;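 further: 0% = tunicamycin plus vehicle and 100% = wells without tunicamycin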
TLR4-MyD88 BLA: blocks binding of human TLR4 to MyD88; O00206+Q99836; HeLa CL3-4 TLR4/MyD88 BLA complementation, FRET ratio; inhibition, % at 8.4 µM; 0.18% of 200,000 active; in the data active means inhibition above about 25%;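 further: 0% = vehicle and 100% = reference inhibitor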
XBP1 UPR activ: adaptive UPR (XBP1) activation; CHO-XBP1 luciferase reporter, IRE1-XBP1 UPR activation, luminescence; percent of tunicamycin response, DMSO as zero; activation, % at 20 µM; 0.33% of 330,000 active;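 active means versus positive control, 20 µM dose yields 30% or more activation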;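 further: 100% = tunicamycin at 10 µg/mL and 0% = DMSO only wells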
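Material – CHO cell line with stable XBP1 luciferase reporter · Buffer or medium – F12 plus 10% FBS · Compound – single point, 20 µM final compound, 1% DMSO · Schedule – 16-18 h cell attachment at 37 °C, then 6 h compound exposure · Signal – Steady-Glo luminescence read · Benchmarks – high control tunicamycin 10 µg/mL final, low control DMSO vehicle only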
TLR9-MyD88 block: TLR9-MyD88 interaction inhibition; Q9NR96+Q99836; CHO BLA complementation TLR9-MyD88, CCF4 FRET ratio; inhibition, % at 4.98 µM; 0.21% of 340,000 active;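 active means inhibition above the mean over all tested compounds plus 3 SD, cut at about 21% in these data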;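 further: 0% = DMSO only wells and 100% = clavulanate BLA inhibitor control wells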
NOD2-RIPK2 conf: confirmation of human NOD2-RIPK2 interaction inhibitors | shares compounds with NOD2-RIPK2 inh | CHO cells, NOD2-RIPK2 BLA complementation, CCF4 FRET | inhibition, % at 4.98 µM | 70% of 1,200 active | AID 624370;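 active means mean inhibition across replicates above a set limit taken from the earlier primary screen, cut at about 21% in these data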;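 further: 0% = DMSO-only wells and the high end = clavulanate BLA-blocked wells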
NOD2 BLA counter: NOD2-RIPK2 counterscreen BLA reporter activity | AID 624371 | 57% of 1,200 active | shares compounds with NOD2-RIPK2 inh | CHO BLA reporter, CCF4 FRET ratio | inhibition, % at 4.98 µM;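 active means mean inhibition above the low-control mean inhibition plus three low-control SD, cut at about 11% in these data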;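 further: 0% = DMSO only wells and 100% = clavulanate high control wells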
Numbers without * were called inactive; x = not tested or not shown; + = active, no number.

SMILES | UPR CHOP act | NOD2-RIPK2 inh | CHOP inh | TLR4-MyD88 BLA | XBP1 UPR activ | TLR9-MyD88 block | NOD2-RIPK2 conf | NOD2 BLA counter
O=C(Nc1cccc([N+](=O)[O-])c1)c1ccc(-c2ccccc2)cc1 | 8 | 34* | 49 | 16 | 7 | 4 | 6 | 3
CCOC(=O)C1=C(C)N=C2SC(C)C(=O)N2C1c1cccc(F)c1 (centres undefined) | -2 | -2 | 47 | -3 | -2 | -2 | x | x
C=CCNC(=S)NNC(=O)Cn1c(-c2ccccc2)cc(=O)n2ncnc12 | 1 | -5 | 6 | x | 1 | 7 | x | x
Cc1ccc(-n2nc3c(N4CCC(C(=O)NCc5ccccc5C)CC4)nnc(C)c3c2C)cc1 | 0 | 24* | x | x | 16 | 6 | 36* | 7
CCc1ccc(NC(=O)Cn2c(=O)c3cccn3c3ccccc32)cc1 | 1 | 22* | x | x | 3 | -2 | 11 | -2
CCCCCn1c(N)c(-c2nc3ccccc3o2)c2c([N+](=O)[O-])nn(C)c(=O)c21 | x | -10 | 13 | -2 | x | -5 | x | x
O=C(NC1CCCCC1)C(c1ccnc2ccccc12)n1c(=O)c(-c2cc3ccccc3[nH]2)nc2ccccc21 (centres undefined) | x | 51* | x | x | x | x | 50* | 67*
CCNC(=O)NC(=O)C(C)N1C(=O)NC(c2ccccc2)(c2ccccc2)C1=O (centres undefined) | 0 | + | x | x | -5 | -5 | 0 | -2
Cc1ccc(-c2noc(CCC(=O)NCCCN3CCN(c4cccc(Cl)c4)CC3)n2)cc1 | 4 | 29* | 61 | -4 | -2 | -5 | 15 | -1
COc1ccc(C2=C/C(=C\c3ccc(OC(C)=O)cc3)C(=O)O2)cc1 | 1 | -10 | 4 | -4 | -1 | -2 | x | x
Cc1ccc(N2C(=O)Nc3ccc(Br)cc3C2(O)C(=O)NCCN(C)C)cc1C (centres undefined) | 0 | 0 | x | x | -2 | 5 | x | x
Cc1cccc(NS(=O)(=O)c2cc([N+](=O)[O-])ccc2C)n1 | -1 | 42* | 13 | 7 | -3 | 10 | -2 | -5
COc1ccc(CCNC(=O)C/C(C)=N/NC(=O)c2ccc([N+](=O)[O-])cc2Cl)cc1OC | 2 | 46* | x | x | -5 | -5 | -4 | -2
Cc1cccc2c(CC(=O)Nc3ccccc3)noc12 | 2 | -12 | 43 | 10 | -1 | 0 | x | x
CCOC(=O)c1cc([N+](=O)[O-])cc([N+](=O)[O-])c1Sc1ncnc2nc[nH]c12 | x | 39* | x | x | x | 5 | 67* | -15
N#C/C(=C/c1cn(-c2ccccc2)nc1-c1cccc(OCc2ccccc2)c1)C(=O)NCCCn1ccnc1 | 5 | 8 | 2 | -5 | 0 | 17 | x | x
CN(C)CCNC(=O)c1sc2nc(-c3ccccc3)cc(C(F)(F)F)c2c1N | 2 | 17 | x | x | -2 | 10 | x | x
CCC(C)Sc1nnc(NC(=O)c2ccco2)s1 (centres undefined) | x | 0 | x | x | x | -11 | x | x
Cc1cc([N+](=O)[O-])ccc1-c1ccc(/C=N/NC(=O)c2ccc(Br)o2)o1 | 1 | 40* | x | x | 15 | 1 | 32* | 48*
CCOC(=O)C[n+]1ccc2c([nH]c3ccccc32)c1C | -1 | 38* | x | x | -2 | -5 | 3 | -4
COc1ccc(CC(=O)Nc2ccc3c(c2)OC2(CCCC2)O3)c(OC)c1 | x | 6 | x | x | x | 2 | x | x
CCN1C/C(=C/c2ccc(N3CCOCC3)cc2)C(=O)/C(=C/c2ccc(N3CCOCC3)cc2)C1 | x | 23* | 39 | 20 | x | 8 | 39* | 34*
Cc1ccc(C)c(Cn2c3ccccc3c3cnn(CC(=O)NCCCN4CCCCC4)c(=O)c32)c1 | 0 | 21* | x | x | -1 | -8 | 14 | 0
CN(C)S(=O)(=O)n1cnc(-c2ccccc2)c1-c1ccccc1 | 1 | 35* | 42 | -2 | -1 | -4 | 2 | -2
